pIC50: −log10 of the molar value. Converted amounts (≈) assume the structure as drawn.
Assays:
Mustela putorius furo [1] = assay: Toxicity in iv dosed ferret assessed as first emetic dose by measuring occurrence of vomiting episode after 6 hrs; assay type: organism-based; details: in vivo
[2] = Aqueous solubility of the compound at pH 7.4; details: buffer
serum albumin = serum albumin (Homo sapiens, UniProt P02768); assay: Binding affinity to human serum albumin; assay type: ADME; details: read-out: PB (converted)
serum albumin, sequence (P02768 whole entry): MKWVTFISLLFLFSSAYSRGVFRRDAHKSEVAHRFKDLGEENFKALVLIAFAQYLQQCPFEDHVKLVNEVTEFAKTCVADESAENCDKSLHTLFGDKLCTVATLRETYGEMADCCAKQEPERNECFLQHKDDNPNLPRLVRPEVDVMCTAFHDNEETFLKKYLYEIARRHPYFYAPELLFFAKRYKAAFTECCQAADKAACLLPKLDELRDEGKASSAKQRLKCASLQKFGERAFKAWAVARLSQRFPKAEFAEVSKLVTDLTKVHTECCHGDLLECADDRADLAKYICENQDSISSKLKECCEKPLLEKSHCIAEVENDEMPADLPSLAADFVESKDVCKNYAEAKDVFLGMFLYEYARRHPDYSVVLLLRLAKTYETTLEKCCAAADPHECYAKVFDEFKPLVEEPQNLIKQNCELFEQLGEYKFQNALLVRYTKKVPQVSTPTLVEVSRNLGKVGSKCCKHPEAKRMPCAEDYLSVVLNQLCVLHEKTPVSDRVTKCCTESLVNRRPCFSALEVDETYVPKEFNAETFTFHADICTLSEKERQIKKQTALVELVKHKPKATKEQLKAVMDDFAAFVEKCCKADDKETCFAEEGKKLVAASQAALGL

[3] = biological target: 3',5'-cyclic-AMP phosphodiesterase 4A (Homo sapiens, UniProt P27815); assay: Inhibition of human full length PDE4A4 expressed in baculovirus infected sf21 cells
3',5'-cyclic-AMP phosphodiesterase 4A, sequence (P27815 whole entry): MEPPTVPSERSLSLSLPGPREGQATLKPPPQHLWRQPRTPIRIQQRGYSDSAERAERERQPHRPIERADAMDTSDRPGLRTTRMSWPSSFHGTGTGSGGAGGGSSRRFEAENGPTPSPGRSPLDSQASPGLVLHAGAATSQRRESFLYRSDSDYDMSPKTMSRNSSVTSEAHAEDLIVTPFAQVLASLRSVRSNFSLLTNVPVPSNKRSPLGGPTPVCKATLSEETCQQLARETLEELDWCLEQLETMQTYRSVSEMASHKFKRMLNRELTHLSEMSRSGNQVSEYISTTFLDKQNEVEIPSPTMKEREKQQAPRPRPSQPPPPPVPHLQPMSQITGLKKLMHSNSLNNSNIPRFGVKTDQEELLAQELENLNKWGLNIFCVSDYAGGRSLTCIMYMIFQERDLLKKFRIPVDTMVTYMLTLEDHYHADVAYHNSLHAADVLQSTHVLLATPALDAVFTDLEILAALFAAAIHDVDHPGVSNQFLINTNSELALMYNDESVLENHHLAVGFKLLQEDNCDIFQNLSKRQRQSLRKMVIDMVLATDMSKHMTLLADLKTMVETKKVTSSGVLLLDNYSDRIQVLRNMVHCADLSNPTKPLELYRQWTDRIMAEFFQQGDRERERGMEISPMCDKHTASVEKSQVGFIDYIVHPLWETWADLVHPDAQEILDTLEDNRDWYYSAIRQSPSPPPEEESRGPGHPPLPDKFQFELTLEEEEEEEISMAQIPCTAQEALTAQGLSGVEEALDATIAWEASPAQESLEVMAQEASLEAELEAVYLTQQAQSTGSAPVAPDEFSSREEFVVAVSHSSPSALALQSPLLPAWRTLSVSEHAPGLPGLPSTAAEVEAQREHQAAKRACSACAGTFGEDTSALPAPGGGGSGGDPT

[4] = biological target: High affinity 3',5'-cyclic-AMP phosphodiesterase 7A (Homo sapiens, UniProt Q13946); assay: Inhibition of human full length PDE7A1 expressed in baculovirus infected sf21 cells
High affinity 3',5'-cyclic-AMP phosphodiesterase 7A, sequence (Q13946 whole entry): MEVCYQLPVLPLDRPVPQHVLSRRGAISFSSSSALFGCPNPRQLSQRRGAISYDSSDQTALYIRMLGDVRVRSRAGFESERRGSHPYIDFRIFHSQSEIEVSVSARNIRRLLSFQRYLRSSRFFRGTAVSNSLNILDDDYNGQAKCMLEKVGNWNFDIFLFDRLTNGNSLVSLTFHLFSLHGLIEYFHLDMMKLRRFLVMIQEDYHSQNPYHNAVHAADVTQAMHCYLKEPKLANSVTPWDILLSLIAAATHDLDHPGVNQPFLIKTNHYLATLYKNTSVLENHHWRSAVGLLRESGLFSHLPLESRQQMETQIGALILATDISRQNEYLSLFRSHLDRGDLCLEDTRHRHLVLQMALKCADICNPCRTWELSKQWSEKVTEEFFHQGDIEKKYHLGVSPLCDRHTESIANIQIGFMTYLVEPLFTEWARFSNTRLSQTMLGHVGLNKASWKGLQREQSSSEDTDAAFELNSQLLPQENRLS

[5] = Intrinsic clearance in rat liver microsomes; assay type: ADME, Microsome; details: read-out: CLH
[6] = biological target: Voltage-gated inwardly rectifying potassium channel KCNH2 (Homo sapiens, UniProt Q12809); assay: Inhibition of human ERG
Voltage-gated inwardly rectifying potassium channel KCNH2, sequence (Q12809 whole entry): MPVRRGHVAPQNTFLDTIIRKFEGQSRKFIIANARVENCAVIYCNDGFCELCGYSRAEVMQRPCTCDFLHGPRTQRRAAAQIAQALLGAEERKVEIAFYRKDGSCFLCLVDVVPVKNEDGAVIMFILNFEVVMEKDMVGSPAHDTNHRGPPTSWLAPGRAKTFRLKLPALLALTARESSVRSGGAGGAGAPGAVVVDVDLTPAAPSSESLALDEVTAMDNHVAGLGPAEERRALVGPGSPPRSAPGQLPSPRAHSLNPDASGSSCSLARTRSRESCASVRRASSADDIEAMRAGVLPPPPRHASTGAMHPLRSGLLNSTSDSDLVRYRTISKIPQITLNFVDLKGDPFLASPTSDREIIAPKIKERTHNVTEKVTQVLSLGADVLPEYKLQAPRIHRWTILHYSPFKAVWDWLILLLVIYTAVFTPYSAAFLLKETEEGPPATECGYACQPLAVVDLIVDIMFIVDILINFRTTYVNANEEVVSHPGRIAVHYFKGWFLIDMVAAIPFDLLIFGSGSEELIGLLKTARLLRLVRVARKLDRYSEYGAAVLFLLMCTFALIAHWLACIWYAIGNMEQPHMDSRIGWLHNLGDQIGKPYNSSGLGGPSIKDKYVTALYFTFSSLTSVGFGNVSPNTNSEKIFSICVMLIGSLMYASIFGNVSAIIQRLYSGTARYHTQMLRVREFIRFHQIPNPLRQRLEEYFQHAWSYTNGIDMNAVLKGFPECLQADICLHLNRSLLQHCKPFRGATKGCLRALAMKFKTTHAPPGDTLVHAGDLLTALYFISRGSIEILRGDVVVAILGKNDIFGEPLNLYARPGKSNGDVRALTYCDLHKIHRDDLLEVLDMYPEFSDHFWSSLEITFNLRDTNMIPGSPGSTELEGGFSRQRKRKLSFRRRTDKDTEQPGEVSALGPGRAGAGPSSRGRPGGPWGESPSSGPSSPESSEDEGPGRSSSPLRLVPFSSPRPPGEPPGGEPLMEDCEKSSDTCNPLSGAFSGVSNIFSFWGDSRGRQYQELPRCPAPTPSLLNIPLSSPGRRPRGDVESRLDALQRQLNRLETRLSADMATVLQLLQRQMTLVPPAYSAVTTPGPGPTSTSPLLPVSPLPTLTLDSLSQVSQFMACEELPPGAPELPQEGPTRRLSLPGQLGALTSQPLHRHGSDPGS
Procedure, shortened: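 hERG was tested in a binding-format assay as percent inhibition at a single test concentration of 10 µM.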

[7] = Inhibition of cytochrome P450 (unknown origin); assay type: ADME; details: human
Homo sapiens = organism: Homo sapiens; assay: Selectivity ratio of IC50 for human full length PDE7A1 to IC50 for human full length PDE4A4
Mustela putorius furo [8] = assay: Toxicity in po dosed ferret assessed as first emetic dose by measuring occurrence of vomiting episode after 6 hrs; assay type: organism-based; details: in vivo
Procedure, shortened: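 Ferrets were given oral doses and watched for 6 h after administration for a vomiting episode; the first emetic dose was reported in mg/kg.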

Mustela putorius furo [9] = assay: Inhibition of LPS-induced neutrophilia in ferret COPD model BAL-fluid at 10 mg/kg, po; assay type: functional

Row | pIC50 [3] | SMILES | pIC50 [4] | CLint scaled [5] | further results
1 |  | COc1ccc(C2CNC(=O)C2)cc1OC1CCCC1 (racemic) [ROLIPRAM] |  |  | Activity (Mustela putorius furo [1]): 0.3 mg/kg; solubility [2]: 171 µg/mL (≈ 621 µM); fraction unbound (serum albumin): 0.42
2 | 7.06 | CCC(C#N)(CC)Nc1nc(Cl)nc(NC)n1 |  |  | 
3 | 6.98 | CNc1nc(Cl)nc(NC2CCCCC2)n1 |  |  | 
4 | 9.82 | CNc1nc(NC2(C#N)CCCCC2C)nc(-n2cncn2)n1 (mixture of isomers) |  | 86 mL/min/kg | solubility [2]: 25 µg/mL
5 | 9.05 | CNc1nc(NC(C#N)(C2CC2)C2CC2)nc(-n2cncn2)n1 |  | 3.7 mL/min/kg | solubility [2]: 22 µg/mL (≈ 70.7 µM)
6 | 5.98 | N#CC1(Nc2nc(N)nc(Cl)n2)CCCCC1 |  |  | 
7 | 6.18 | CN(C)c1nc(Cl)nc(NC2(C#N)CCCCC2)n1 |  |  | 
8 | 6.63 | CCNc1nc(Cl)nc(NC2(C#N)CCCCC2)n1 |  |  | 
9 | 7.22 | CCCC(C#N)(CCC)Nc1nc(Cl)nc(NC)n1 |  |  | 
10 | < 6.00 | CNc1nc(N)nc(NC2(C#N)CCCCC2)n1 |  |  | 
11 | 8.57 | C#CC(CC)(CC)Nc1nc(NC)nc(-n2cncn2)n1 |  | 22 mL/min/kg | 
12 | 8.80 | CNc1nc(NC2(C#N)CCC(C)CC2)nc(-n2cncn2)n1 (mixture of isomers) |  | 37 mL/min/kg | 
13 |  | COc1ccc([C@]2(C#N)CC[C@@H](C(=O)O)CC2)cc1OC1CCCC1 [CILOMILAST] |  |  | Activity (Mustela putorius furo [8]): 1 mg/kg; inhibition in vivo at 10 mg/kg (Mustela putorius furo [9]): 35%; solubility [2]: 17 µg/mL (≈ 49.5 µM); fraction unbound (serum albumin): 0.09
14 | 6.80 | CNc1nc(Cl)nc(NC(C)(C)C#N)n1 |  |  | 

Row | SMILES | pIC50 [3] | pIC50 [4] | CLint scaled [5] | further results
15 | CNc1nc(NC2(C#N)CCCCC2)nc(N(C)C)n1 | 7.74 | < 5.30 | 276 mL/min/kg | 
16 | CNc1nc(NC)nc(NC2(C#N)CCCCC2)n1 | 6.82 | < 6.00 | 210 mL/min/kg | 
17 | CNc1nc(NC2(C#N)CCCCC2)nc(OC)n1 | 7.72 | 6.28 | 196 mL/min/kg | 
18 | CNc1nc(NC2(C#N)CCCCC2)nc(-n2ccnc2)n1 | 8.18 | 5.98 | 52 mL/min/kg | inhibition (INH) [6]: Not Active; inhibition (INH) [7]: Not Active
19 | CNc1nc(NC2(C#N)CCCCC2)nc(C2CC2)n1 | 7.72 | 6.27 | 276 mL/min/kg | 
20 | CNc1nc(NC2(C#N)CCCCC2)nc(SC)n1 | 8.36 | 7.34 | 579 mL/min/kg | 
21 | CNc1nc(C#N)nc(NC2(C#N)CCCCC2)n1 | 7.42 | < 6.00 | 122 mL/min/kg | 
22 | CNc1nc(NC2(C#N)CCCCC2)nc(-n2cncn2)n1 | 8.77 | < 5.30 | 52 mL/min/kg | solubility [2]: 11 µg/mL (≈ 36.7 µM); inhibition (INH) [6]: Not Active; Ratio IC50 (Homo sapiens): > 1000; inhibition (INH) [7]: Not Active
23 | CNc1nc(NC2(C#N)CCCCC2)nc(-n2cccn2)n1 | 8.44 | < 5.30 | 103 mL/min/kg | 
24 | CNc1nc(Nc2ccccc2)nc(NC2(C#N)CCCCC2)n1 | 7.25 | < 5.30 |  | 

From ChEMBL document CHEMBL2401705, “Discovery of triazines as potent, selective and orally active PDE4 inhibitors” (Bioorg Med Chem Lett, 2013)
